The values below come from paper PMC6092622 (The EMBO Journal, 2018).

Assay [1] relates to IKK and SOD1/IKK mice. It is filed as in vivo, mouse. Put shortly: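 Transgene expression was active in the sustained cohort (DOX withdrawn at P20–25). Mice of all four genotypes got a Porcupine inhibitor by daily oral gavage at 10 mg/kg for 12 days, from P25 (sacrificed at P38) or from P90 (to P102). It was suspended in PBS + 5% Tween-80 + 5% PEG-400; vehicle controls were included. Spinal cord sections were immunostained; Ki-67 and CD45 required citrate antigen retrieval. Cell densities are per area unit.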

The test system of assay [2] is SOD1 (G93A) mice. Kind of assay: CB2 ligands given i.p. to SOD1. It is filed as in vivo, mouse. As to conditions: for fraction of LC3A bright MN: P25 to P35, vehicle 23.4 ± 7.7; for misfolded SOD1: high-burden MN fraction: P25 to P35, vehicle 25.4 ± 5.5%; for %IBA1+ area (microglial expansion): P25 to P35, SOD1-veh 9.7 ± 0.4%. Put shortly: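 Male SOD1(G93A) mice got daily i.p. CB2 agonists (10 mg/kg) or inverse agonist (30 mg/kg) as a microsuspension in 1% Tween-80/0.9% NaCl with 0.2% parabens, or vehicle. Spinal cords were perfusion-fixed and cut into 40 μm free-floating sections. CD4 was stained after citrate-heat antigen retrieval. IBA1 was scored as the thresholded area fraction of ventral-horn ROIs. High-burden MN cutoff: 75th percentile of vehicle-treated SOD1. Used 8–10 sections/mouse, ≥4 mice/group.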

In assay [3] the target is T1, human CB2 (Homo sapiens, UniProt P34972). Kind of assay: cAMP assay in CHO cells stably expressing human CB2. It is filed as cell-based. The settings on record: in words. Put shortly:
(§1)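 cAMP assays were run in CHO cells stably expressing human CB2 or mouse CB2. Efficacy is expressed as % of the response to 1 μM CP55940.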
For orientation: Cyclic AMP is a second messenger, typically raised through Gs and lowered through Gi signalling.

For assay [4], the system named is WT mice. Kind of assay: CB2 agonists given to WT mice, IBA1 immunostaining. It is filed as in vivo, mouse. The settings on record: IBA1 staining.
Assay [5] has as its target T1, human CB2. It is filed as binding. As to conditions: CB2 versus CB1, as stated in text. Put shortly:
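Competition binding used [3H]-CP55940 radioligand on membranes from cells expressing human CB2 or human CB1, so that selectivity could be compared. Each compound was tested at 10 concentrations in triplicate. Ki values were calculated from a single experiment.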

Assay [6] deals with mouse CB2 (Mus musculus, UniProt P47936). Kind of assay: cAMP assay in CHO cells stably expressing mouse CB2. It is filed as cell-based. As to conditions: in words. Put shortly:
as §1

[7] abbreviates: 30 mg/kg once daily i.p., P25 to P35.
The mark [8] stands for this setting: 10 mg/kg once daily i.p., P25 to P35.

Where two headings read alike, the source gives them in different places.

mouse CB2, sequence (P47936 whole entry): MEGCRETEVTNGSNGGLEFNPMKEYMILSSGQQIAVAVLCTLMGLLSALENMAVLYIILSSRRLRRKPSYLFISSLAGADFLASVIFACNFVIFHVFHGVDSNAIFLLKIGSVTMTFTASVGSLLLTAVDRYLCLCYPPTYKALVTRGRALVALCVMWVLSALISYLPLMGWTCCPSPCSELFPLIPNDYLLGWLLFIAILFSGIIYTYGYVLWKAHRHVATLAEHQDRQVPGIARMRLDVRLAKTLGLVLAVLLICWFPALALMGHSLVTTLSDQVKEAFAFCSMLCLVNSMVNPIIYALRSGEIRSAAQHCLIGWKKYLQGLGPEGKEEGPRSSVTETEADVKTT
T1 sequence (P34972 whole entry): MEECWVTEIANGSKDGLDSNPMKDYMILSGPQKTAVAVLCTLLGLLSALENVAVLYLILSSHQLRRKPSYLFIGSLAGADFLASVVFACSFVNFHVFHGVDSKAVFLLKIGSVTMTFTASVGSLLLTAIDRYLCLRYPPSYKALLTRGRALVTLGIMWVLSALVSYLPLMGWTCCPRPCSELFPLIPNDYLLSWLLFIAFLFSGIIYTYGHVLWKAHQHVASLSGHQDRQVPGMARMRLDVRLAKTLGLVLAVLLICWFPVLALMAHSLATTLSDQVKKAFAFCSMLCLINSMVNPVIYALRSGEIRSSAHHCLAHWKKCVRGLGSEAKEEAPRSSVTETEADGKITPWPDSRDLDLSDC

Take `Cc1cc(-c2ccc(CC(=O)Nc3ccc(-c4cccnc4)cc3)cc2)ccn1` [Compound C59]: in assay [1] (10 mg/kg daily oral gavage for 12 days from P25, sacrifice at P38), the WNT5a immunoreactivity is on record as < 10 % of vehicle‐treated (Veh) SOD1/IKK. In addition, the “decrease in misfolded SOD1 and LC3A levels in SOD1/IKK versus SOD1 littermates” value in assay [1] (10 mg/kg daily oral, P25-P38) is reported as “completely reverted”. In addition, the “number of CD45+ cells” value is listed as “significantly decreased” in assay [1] (IKK and SOD1/IKK mice, late phase P90 to P102); “strongly decreased” in assay [1] (early administration, 10 mg/kg daily oral, P25-P38). In addition, the “number of CD11b+KI-67+ cells” value was found to be 5.4 ± 0.2 cells per 10^4 μm^2 in assay [1] (IKK mice, 10 mg/kg daily oral, P25-P38, IKK-Veh 11.0 ± 3.0) and 5.0 ± 1.3 cells per 10^4 μm^2 in assay [1] (SOD1/IKK mice, 10 mg/kg daily oral, P25-P38, SOD1/IKK-Veh 18.0 ± 2.0). Besides, the “overall IBA1+ area” value in assay [1] (IKK mice, 10 mg/kg daily oral, P25-P38, IKK-Veh 52.1 ± 6.5) came out at 30.5 ± 4.6%; in assay [1] (SOD1/IKK mice, 10 mg/kg daily oral, P25-P38, SOD1/IKK-Veh 53.6 ± 3.9), 39.2 ± 4.9%. Further, the “microglial density (number of IBA1+ cells)” value in assay [1] (IKK mice, 10 mg/kg daily oral, P25-P38, vehicle 30.4 ± 1.8) was 18.2 ± 1.7 cells/10^4 μm^2; in assay [1] (SOD1/IKK mice, 10 mg/kg daily oral, P25-P38, vehicle 36.2 ± 6.1), 20.2 ± 4.0 cells/10^4 μm^2. Besides, the “number of IBA1+ cells at P102” value in assay [1] (IKK mice, late phase P90 to P102, IKK-Veh 16.5 ± 0.7) is 7.8 ± 0.3; in assay [1] (SOD1/IKK mice, late phase P90 to P102, SOD1/IKK-Veh 15.8 ± 0.2), 9.41 ± 0.35.

In the case of `CNC(=O)[C@@H](NC(=O)c1cc(OCC2(C)COC2)c(C2CC2)cn1)C(C)(C)C` [RO6851228, 5-Cyclopropyl-N-[(1S)-2,2-dimethyl-1-(methylcarbamoyl)propyl]-4-[(3-methyloxetan-3-yl)methoxy]pyridine-2-carboxamide], in assay [2] (setting [7]), the “infiltration of CD4+ lymphocytes in spinal cord” value (from here on “infiltration of CD4+ lymphocytes”) was “did not affect lymphocyte infiltration”; the microglial morphology entry was “expansion of the size and of the complexity of microglial processes”. Further, in assay [2] (30 mg/kg once daily i.p.), the “fraction of LC3A bright MN” value is 11.4 ± 13.9% and the “misfolded SOD1: high-burden MN fraction” value is reported as 10.2 ± 5.1%. For the same molecule, the “functional activity in cAMP assay, human CB2” value in assay [3] is reported as “inverse agonist activity”.

For the molecule `Cc1nonc1Cn1nnc2c(N3CC[C@H](O)C3)nc(C(C)(C)C)nc21` [RO6866945, (3S)-1-[5-tert-Butyl-3-[(4-methyl-1,2,5-oxadiazol-3-yl)methyl]triazolo[4,5-d]pyrimidin-7-yl]pyrrolidin-3-ol], the “infiltration of CD4+ lymphocytes” value in assay [2] (setting [8]) is on record as “did not affect lymphocyte infiltration”. In assay [2] (10 mg/kg once daily i.p.), the “%IBA1+ area (microglial expansion)” value was found to be 4.9 ± 0.2%, the “fraction of LC3A bright MN” value is 70.8 ± 11.2% and the “misfolded SOD1: high-burden MN fraction” value is reported as 42.3 ± 8.7%. In addition, in assay [4], the “effect on microglial size in WT animals” value was “did not affect microglial size”. In assay [5], the “binding selectivity against CB1” value is reported as 939 fold. The “functional activity in cAMP assay, human CB2” value in assay [3] was “full agonists”. Besides, the “functional activity in cAMP assay, mouse CB2” value in assay [6] was “full agonists”.

Take `Cc1nc([C@@](C)(CC2CC2)NC(=O)c2cc(OCC(F)(F)F)c(C3CC3)cn2)no1` [RO6871085, 5-Cyclopropyl-N-[(1R)-2-cyclopropyl-1-methyl-1-(5-methyl-1,2,4-oxadiazol-3-yl)ethyl]-4-(2,2,2-trifluoroethoxy)pyridine-2-carboxamide]: in assay [2] (setting [8]), the “infiltration of CD4+ lymphocytes” value is given as “increased the number of CD4^+ cells”. Further, in assay [2] (10 mg/kg once daily i.p.), the “%IBA1+ area (microglial expansion)” value is on record as 5.2 ± 0.3%, the “fraction of LC3A bright MN” value is on record as 45.4 ± 5.6% and the “misfolded SOD1: high-burden MN fraction” value stood at 69.1 ± 9.5%. Further, the “binding selectivity against CB1” value in assay [5] is recorded as 44 fold. Besides, the “functional activity in cAMP assay, human CB2” value in assay [3] is listed as “full agonists”. The “functional activity in cAMP assay, mouse CB2” value in assay [6] is given as “full agonists”.

Take `NC(=O)[C@@H]1CC(F)(F)CN1C(=O)c1ccc(N2CC(F)(F)C2)c(OCC2CC2)n1` [RO6895896, (2S)-1-[6-(Cyclopropylmethoxy)-5-(3,3-difluoroazetidin-1-yl)pyridine-2-carbonyl]-4,4-difluoro-pyrrolidine-2-carboxamide]: in assay [2] (setting [8]), the “infiltration of CD4+ lymphocytes” value was “did not affect lymphocyte infiltration”. In assay [2] (10 mg/kg once daily i.p.), the “%IBA1+ area (microglial expansion)” value was determined as 6.0 ± 0.2%, the “fraction of LC3A bright MN” value worked out at 73.4 ± 12.4% and the “misfolded SOD1: high-burden MN fraction” value is recorded as 72.4 ± 11.3%. The “effect on microglial size in WT animals” value in assay [4] was “did not affect microglial size”. Also, in assay [3], the “functional activity in cAMP assay, human CB2” value is “full agonists”. Further, in assay [6], the “functional activity in cAMP assay, mouse CB2” value is “full agonists”.
